In ChEMBL document CHEMBL1811906, “Synthesis and evaluation of strand and turn modified ring-extended gramicidin S derivatives” (Bioorg Med Chem, 2011):
In brackets after ≈: the same amount, converted by molar mass. Residues, ends and D or L forms follow the SMILES beside them.

What was measured:
[1] = tested on: Enterococcus faecalis; assay: Antimicrobial activity against Enterococcus faecalis ATCC 29212 after 24 hrs by broth dilution method; format: functional; conditions: ATCC 29212, 24 h
Outline: (§1)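 Strains stored at −70 °C, grown at 30 °C on blood agar, suspended in physiological saline to OD595 0.1, diluted 10× in saline. 2 µL inoculum added to 100 µL nutrient broth with yeast extract. Peptides dissolved in ethanol (4 g/L), diluted in water (1 g/L), then two-fold in broth (64 to 1 mg/L). Incubated at 30 °C; MIC read as lowest concentration inhibiting growth at 24 h.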

[2] = tested on: Pseudomonas aeruginosa; assay: Antimicrobial activity against Pseudomonas aeruginosa ATCC 27853 after 24 hrs by broth dilution method; format: functional; conditions: ATCC 27853, 24 h; outline: as §1
[3] = tested on: Proteus mirabilis; assay: Antimicrobial activity against Proteus mirabilis 1190901236 after 24 hrs by broth dilution method; format: functional; conditions: Proteus mirabilis, 1190901236, 24 h; outline: as §1
[4] = tested on: Klebsiella pneumoniae; assay: Antimicrobial activity against Klebsiella pneumoniae 1190901525 after 24 hrs by broth dilution method; format: functional; conditions: Klebsiella pneumoniae, 1190901525, 24 h; outline: as §1
[5] = tested on: Bacillus cereus; assay: Antimicrobial activity against Bacillus cereus ATCC 11778 after 24 hrs by broth dilution method; format: functional; conditions: ATCC 11778, 24 h; outline: as §1
[6] = Toxicity in human erythrocytes assessed as hemolytic activity after 4 hrs; format: cell-based; conditions: erythrocyte
Outline: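 Heparinized fresh blood spun at 1000 g, 10 °C; erythrocytes washed three times in 0.85% saline and diluted to 1/25 packed volume. Peptide stocks 1.5 mM in 30% DMSO/saline, serially two-fold diluted in saline. Cells added, then incubated 4 h at 37 °C and centrifuged. Supernatant A405 read against 1% Triton X-100 as full lysis; single experiment run in triplicate.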

[7] = tested on: Escherichia coli; assay: Antimicrobial activity against Escherichia coli ATCC 25922 after 24 hrs by broth dilution method; format: functional; conditions: ATCC 25922, 24 h; outline: as §1
[8] = tested on: Staphylococcus aureus; assay: Antimicrobial activity against Staphylococcus aureus ATCC 29213 after 24 hrs by broth dilution method; format: functional; conditions: ATCC 29213, 24 h; outline: as §1
[9] = tested on: Staphylococcus epidermidis; assay: Antimicrobial activity against Staphylococcus epidermidis ATCC 12228 after 24 hrs by broth dilution method; format: functional; conditions: ATCC 12228, 24 h; outline: as §1
[10] = tested on: Enterobacter cloacae; assay: Antimicrobial activity against Enterobacter cloacae 1190900252 after 24 hrs by broth dilution method; format: functional; conditions: Enterobacter cloacae, 1190900252, 24 h; outline: as §1

MIC [1]	MIC [2]	MIC [3]	MIC [4]	MIC [5]	MIC [7]	MIC [8]	MIC [9]	MIC [10]	Compound	HD100 [6]
32 µg/mL (≈ 20.2 µM)	64 µg/mL (≈ 40.3 µM)	> 64 µg/mL	32 µg/mL (≈ 20.2 µM)	8 µg/mL (≈ 5.04 µM)	32 µg/mL (≈ 20.2 µM)	16 µg/mL (≈ 10.1 µM)	8 µg/mL (≈ 5.04 µM)	32 µg/mL (≈ 20.2 µM)	CC(C)C[C@@H]1NC(=O)[C@H](CCCN)NC(=O)[C@H](C(C)C)NC(=O)[C@@H]2CCCN2C(=O)[C@@H](Cc2ccccc2)NC(=O)[C@H](CC(C)C)NC(=O)[C@H](CCCN)NC(=O)[C@H](C(C)C)NC(=O)[C@H](CCCN)NC(=O)[C@H](CC(C)C)NC(=O)[C@@H]2O[C@H](CNC(=O)[C@H](C(C)C)NC(=O)[C@@H](CCCN)NC1=O)[C@@H](OCc1ccccc1)[C@@H]2O	500 µM
8 µg/mL (≈ 4.77 µM)	16 µg/mL (≈ 9.54 µM)	> 64 µg/mL	32 µg/mL (≈ 19.1 µM)	2 µg/mL (≈ 1.19 µM)	16 µg/mL (≈ 9.54 µM)	4 µg/mL (≈ 2.38 µM)	4 µg/mL (≈ 2.38 µM)	32 µg/mL (≈ 19.1 µM)	CC(C)C[C@@H]1NC(=O)[C@H](CCCN)NC(=O)[C@H](C(C)C)NC(=O)[C@@H]2CCCN2C(=O)[C@@H](Cc2ccccc2)NC(=O)[C@H](CC(C)C)NC(=O)[C@H](CCCN)NC(=O)[C@H](C(C)C)NC(=O)[C@H](CCCN)NC(=O)[C@H](CC(C)C)NC(=O)[C@@H]2O[C@H](CNC(=O)[C@H](C(C)C)NC(=O)[C@H](CCCN)NC1=O)[C@@H](OCc1ccccc1)[C@@H]2OCc1ccccc1	15.6 µM
8 µg/mL (≈ 5.04 µM)	16 µg/mL (≈ 10.1 µM)	> 64 µg/mL	16 µg/mL (≈ 10.1 µM)	4 µg/mL (≈ 2.52 µM)	16 µg/mL (≈ 10.1 µM)	4 µg/mL (≈ 2.52 µM)	4 µg/mL (≈ 2.52 µM)	16 µg/mL (≈ 10.1 µM)	CC(C)C[C@@H]1NC(=O)[C@H](CCCN)NC(=O)[C@H](C(C)C)NC(=O)[C@@H]2CCCN2C(=O)[C@@H](Cc2ccccc2)NC(=O)[C@H](CC(C)C)NC(=O)[C@H](CCCN)NC(=O)[C@H](C(C)C)NC(=O)[C@H](CCCN)NC(=O)[C@H](CC(C)C)NC(=O)[C@@H]2O[C@H](CNC(=O)[C@H](C(C)C)NC(=O)[C@H](CCCN)NC1=O)[C@@H](OCc1ccccc1)[C@@H]2O	15.6 µM
16 µg/mL (≈ 9.54 µM)	64 µg/mL (≈ 38.2 µM)	> 64 µg/mL	32 µg/mL (≈ 19.1 µM)	8 µg/mL (≈ 4.77 µM)	32 µg/mL (≈ 19.1 µM)	8 µg/mL (≈ 4.77 µM)	8 µg/mL (≈ 4.77 µM)	32 µg/mL (≈ 19.1 µM)	CC(C)C[C@@H]1NC(=O)[C@H](CCCN)NC(=O)[C@H](C(C)C)NC(=O)[C@@H]2CCCN2C(=O)[C@@H](Cc2ccccc2)NC(=O)[C@H](CC(C)C)NC(=O)[C@H](CCCN)NC(=O)[C@H](C(C)C)NC(=O)[C@H](CCCN)NC(=O)[C@H](CC(C)C)NC(=O)[C@@H]2O[C@H](CNC(=O)[C@H](C(C)C)NC(=O)[C@@H](CCCN)NC1=O)[C@@H](OCc1ccccc1)[C@@H]2OCc1ccccc1	500 µM
> 64 µg/mL	> 64 µg/mL	> 64 µg/mL	> 64 µg/mL	64 µg/mL (≈ 42.8 µM)	64 µg/mL (≈ 42.8 µM)	> 64 µg/mL	16 µg/mL (≈ 10.7 µM)	64 µg/mL (≈ 42.8 µM)	CC(C)C[C@@H]1NC(=O)[C@H](CCCN)NC(=O)[C@H](C(C)C)NC(=O)[C@@H]2CCCN2C(=O)[C@@H](Cc2ccccc2)NC(=O)[C@H](CC(C)C)NC(=O)[C@H](CCCN)NC(=O)[C@H](C(C)C)NC(=O)[C@H](CCCN)NC(=O)[C@H](CC(C)C)NC(=O)[C@@H]2O[C@H](CNC(=O)[C@H](C(C)C)NC(=O)[C@@H](CCCN)NC1=O)[C@@H](O)[C@@H]2O	> 500 µM

Continued, molecule first:

Compound	MIC [1]	MIC [2]	MIC [3]	MIC [4]	MIC [5]	MIC [7]	MIC [8]	MIC [9]	MIC [10]	HD100 [6]
CC(C)C[C@@H]1NC(=O)[C@H](CCCN)NC(=O)[C@H](C(C)C)NC(=O)[C@@H]2CCCN2C(=O)[C@@H](Cc2ccccc2)NC(=O)[C@H](CC(C)C)NC(=O)[C@H](CCCN)NC(=O)[C@H](C(C)C)NC(=O)[C@H](CCCN)NC(=O)[C@H](CC(C)C)NC(=O)[C@@H]2CCCN2C(=O)[C@@H](Cc2ccccc2)NC(=O)[C@H](C(C)C)NC(=O)[C@@H](CCCN)NC1=O	16 µg/mL (≈ 10.1 µM)	8 µg/mL (≈ 5.06 µM)	> 64 µg/mL	32 µg/mL (≈ 20.2 µM)	16 µg/mL (≈ 10.1 µM)	64 µg/mL (≈ 40.5 µM)	8 µg/mL (≈ 5.06 µM)	8 µg/mL (≈ 5.06 µM)	32 µg/mL (≈ 20.2 µM)	125 µM
CC(C)C[C@@H]1NC(=O)[C@H](CCCCN)NC(=O)[C@H](C(C)C)NC(=O)[C@@H]2CCCN2C(=O)[C@@H](Cc2ccc(O)cc2)NC(=O)[C@H](CC(C)C)NC(=O)[C@H](CCCCN)NC(=O)[C@H](C(C)C)NC(=O)[C@H](CCCCN)NC(=O)[C@H](CC(C)C)NC(=O)[C@@H]2CCCN2C(=O)[C@@H](Cc2ccc(O)cc2)NC(=O)[C@H](C(C)C)NC(=O)[C@@H](CCCCN)NC1=O (HELM PEPTIDE1{K.L.[dK].V.[dY].P.L.K.V.K.L.[dY].P.V}$PEPTIDE1,PEPTIDE1,1:R1-14:R2$$$V2.0)	64 µg/mL (≈ 38.3 µM)	> 64 µg/mL	> 64 µg/mL	64 µg/mL (≈ 38.3 µM)	16 µg/mL (≈ 9.58 µM)	64 µg/mL (≈ 38.3 µM)	64 µg/mL (≈ 38.3 µM)	8 µg/mL (≈ 4.79 µM)	64 µg/mL (≈ 38.3 µM)	500 µM
CC(C)C[C@@H]1NC(=O)[C@H](CCCCN)NC(=O)[C@H](C(C)C)NC(=O)[C@@H]2CCCN2C(=O)[C@@H](Cc2ccc(O)cc2)NC(=O)[C@H](CC(C)C)NC(=O)[C@H](CCCCN)NC(=O)[C@H](C(C)C)NC(=O)[C@H](CCCCN)NC(=O)[C@H](CC(C)C)NC(=O)[C@@H]2CCCN2C(=O)[C@@H](Cc2ccc(O)cc2)NC(=O)[C@H](C(C)C)NC(=O)[C@H](CCCCN)NC1=O (HELM PEPTIDE1{K.L.K.V.[dY].P.L.K.V.K.L.[dY].P.V}$PEPTIDE1,PEPTIDE1,1:R1-14:R2$$$V2.0)	32 µg/mL (≈ 19.2 µM)	> 64 µg/mL	> 64 µg/mL	> 64 µg/mL	32 µg/mL (≈ 19.2 µM)	> 64 µg/mL	> 64 µg/mL	64 µg/mL (≈ 38.3 µM)	> 64 µg/mL	3.9 µM
CC(C)C[C@@H]1NC(=O)[C@H](CCCN)NC(=O)[C@H](C(C)C)NC(=O)[C@@H]2CCCN2C(=O)[C@@H](Cc2ccccc2)NC(=O)[C@H](CC(C)C)NC(=O)[C@H](CCCN)NC(=O)[C@H](C(C)C)NC(=O)[C@H](CCCN)NC(=O)[C@H](CC(C)C)NC(=O)[C@@H]2CCCN2C(=O)[C@@H](Cc2ccccc2)NC(=O)[C@H](C(C)C)NC(=O)[C@H](CCCN)NC1=O	8 µg/mL (≈ 5.06 µM)	64 µg/mL (≈ 40.5 µM)	> 64 µg/mL	64 µg/mL (≈ 40.5 µM)	16 µg/mL (≈ 10.1 µM)	32 µg/mL (≈ 20.2 µM)	16 µg/mL (≈ 10.1 µM)	8 µg/mL (≈ 5.06 µM)	64 µg/mL (≈ 40.5 µM)	3.9 µM
CC(C)C[C@@H]1NC(=O)[C@H](CCCN)NC(=O)[C@H](C(C)C)NC(=O)[C@@H]2CCCN2C(=O)[C@@H](Cc2ccccc2)NC(=O)[C@H](CC(C)C)NC(=O)[C@H](CCCN)NC(=O)[C@H](C(C)C)NC(=O)[C@@H]2CCCN2C(=O)[C@@H](Cc2ccccc2)NC1=O [GRAMICIDIN S] (HELM PEPTIDE1{L.[dF].P.V.[Orn].L.[dF].P.V.[Orn]}$PEPTIDE1,PEPTIDE1,1:R1-10:R2$$$V2.0)	8 µg/mL (≈ 7.01 µM)	64 µg/mL (≈ 56.1 µM)	> 64 µg/mL	64 µg/mL (≈ 56.1 µM)	4 µg/mL (≈ 3.5 µM)	32 µg/mL (≈ 28 µM)	4 µg/mL (≈ 3.5 µM)	4 µg/mL (≈ 3.5 µM)	64 µg/mL (≈ 56.1 µM)	62.5 µM
CC(C)C[C@@H]1NC(=O)[C@H](CCCN)NC(=O)[C@H](C(C)C)NC(=O)[C@@H]2CCCN2C(=O)[C@@H](Cc2ccccc2)NC(=O)[C@H](CC(C)C)NC(=O)[C@H](CCCN)NC(=O)[C@H](C(C)C)NC(=O)[C@H](CCCN)NC(=O)[C@H](CC(C)C)NC(=O)[C@@H]2O[C@H](CNC(=O)[C@H](C(C)C)NC(=O)[C@H](CCCN)NC1=O)[C@@H](O)[C@@H]2O	8 µg/mL (≈ 5.34 µM)	16 µg/mL (≈ 10.7 µM)	> 64 µg/mL	16 µg/mL (≈ 10.7 µM)	4 µg/mL (≈ 2.67 µM)	8 µg/mL (≈ 5.34 µM)	8 µg/mL (≈ 5.34 µM)	4 µg/mL (≈ 2.67 µM)	16 µg/mL (≈ 10.7 µM)	31.3 µM
